ChEMBL document CHEMBL1131206, “Synthesis, anticonvulsant activity, and structure-activity relationships of sodium channel blocking 3-aminopyrroles” (J Med Chem, 1998)

Columns and labels:
[1] = tested on: Mus musculus; assay: Minimal motor impairment activity by Rotarod test in mice following i.p. administration.; assay type: functional; details: ip
Summary of the method: (§1)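 Rotorod neurotoxicity test in male albino CF No. 1 mice dosed ip, run at the time of peak effect. Impairment was defined as failure to keep equilibrium for 60 s in each of three trials on the rotating rod. With groups of at least eight mice across various doses, the median motor-impairing dose and its 95% confidence interval were calculated.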

[2] = Partition coefficient (logP); assay type: physicochemical; details: octanol/water
[3] = tested on: Rattus norvegicus; assay: Minimal motor impairment activity by Rotarod test in rat following p.o. administration.; assay type: functional; details: po
Summary of the method: (§2)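 Minimal motor impairment in male Sprague–Dawley rats (100 g) after oral dosing was judged at the time of peak effect. The criterion was overt ataxia, abnormal gait and stance, and/or loss of placing response and muscle tone. Groups had at least eight rats across various doses, and the median impairing dose with its 95% confidence interval was calculated.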

[4] = tested on: Rattus norvegicus; assay: Anticonvulsant activity was measured by maximal electroshock seizure test in rat by po administration at 50 mg/kg dose; assay type: functional
Summary of the method: (§3)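 Maximal electroshock test in male albino Sprague–Dawley rats (100 g) after oral dosing, run at the previously determined time of peak effect. At least eight rats per group received various doses until at least two points lay between 0% and 100% protection. ED50 with 95% confidence interval was calculated. Single-dose entries report percent protection at that dose.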

[5] = tested on: Mus musculus; assay: Anticonvulsant activity was measured by maximal electroshock seizure test in mice by ip administration at 100 mg/kg dose; assay type: functional; details: route intraperitoneal
Summary of the method: (§4)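 Male albino CF No. 1 mice (18–25 g) were dosed ip and tested by maximal electroshock at the previously determined time of peak effect. Groups of at least eight mice received various doses until at least two points fell between 0% and 100% protection. ED50 and its 95% confidence interval were calculated. Single-dose entries give protection percentage at the indicated dose.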

[6] = tested on: Mus musculus; assay: Anticonvulsant activity was measured by maximal electroshock seizure test in mice by ip administration; assay type: functional; summary of the method: as §4
[7] = tested on: Rattus norvegicus; assay: Anticonvulsant activity was measured by maximal electroshock seizure test in rat by po administration; assay type: functional; summary of the method: as §3
[8] = tested on: Rattus norvegicus; assay: Anticonvulsant activity was measured by maximal electroshock seizure test in rat by po administration; No effective response; assay type: functional, organism-based; summary of the method: as §3
[9] = tested on: Mus musculus; assay: Minimal motor impairment activity of the compound was measured by Rotarod test in mice by ip administration; No effective response; assay type: functional, organism-based; summary of the method: as §1
[10] = tested on: Mus musculus; assay: Anticonvulsant activity was measured by maximal electroshock seizure test in mice by ip administration; No effective response; assay type: functional, organism-based; summary of the method: as §4
[11] = tested on: Rattus norvegicus; assay: Minimal motor impairment activity of the compound was measured by […] in rat by po administration; No effective response; assay type: functional, organism-based; summary of the method: as §2
[12] = tested on: Rattus norvegicus; assay: Anticonvulsant activity was measured by maximal electroshock seizure test in rat by po administration at 30 mg/kg; assay type: functional; summary of the method: as §3
[13] = tested on: Mus musculus; assay: Anticonvulsant activity was measured by maximal electroshock seizure test in mice by ip administration at 30 mg/kg; assay type: functional; details: route intraperitoneal; summary of the method: as §4
[14] = tested on: Rattus norvegicus; assay: Anticonvulsant activity was measured by maximal electroshock seizure test in rat by po administration at 50 mg/kg; assay type: functional; summary of the method: as §3
[15] = tested on: Mus musculus; assay: Anticonvulsant activity was measured by maximal electroshock seizure test in mice by ip administration at 100 mg/kg; assay type: functional; details: route intraperitoneal; summary of the method: as §4
[16] = tested on: Rattus norvegicus; assay: Anticonvulsant activity in corneal kindled rats was determined when 75 mg/kg was administered orally; assay type: functional; details: route oral
Summary of the method: (§5)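 Corneally kindled male Sprague–Dawley rats (100 g), stimulated daily via corneal electrodes (8 mA, 60 Hz, 4 s) until 10 consecutive stage 5 seizures. Drug was dosed orally at 0.04 mL/10 g body weight. Seizure severity was scored after dosing, with abolition of the generalized stage 4/5 seizure (clonus, rearing and falling) as the endpoint.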

[17] = tested on: Rattus norvegicus; assay: Anticonvulsant activity in corneal kindled rats was determined when 50 mg/kg was administered orally; assay type: functional; details: route oral; summary of the method: as §5
[18] = tested on: Rattus norvegicus; assay: Anticonvulsant activity in corneal kindled rats was determined when 100 mg/kg was administered orally; assay type: functional; details: route oral; summary of the method: as §5
[19] = tested on: Rattus norvegicus; assay: Anticonvulsant activity in corneal kindled rats was determined when 25 mg/kg was administered orally; assay type: functional; details: route oral; summary of the method: as §5

| SMILES | logP [2] | ED50 [1] [mg/kg] | ED50 [3] [mg/kg] | ED50 [6] [mg/kg] | ED50 [7] [mg/kg] | other results |
| --- | --- | --- | --- | --- | --- | --- |
| COC(=O)c1c(N2CCOCC2)c(-c2ccc(Cl)cc2)cn1C(=O)c1ccccc1 | 5.5 | 175 | > 500 | 43.7 | 14 | – |
| CCN1C(=O)c2c(N3CCOCC3)c(-c3ccc(Cl)cc3)cn2C1=O | – | – | – | – | – | ED50 [8]: No effective response; ED50 [9]: No effective response; ED50 [10]: No effective response; ED50 [11]: No effective response |
| Clc1ccc(-c2cnoc2N2CCOCC2)cc1 | – | – | – | – | – | ED50 [8]: No effective response; ED50 [9]: No effective response; ED50 [10]: No effective response; ED50 [11]: No effective response |
| CCOC(=O)c1[nH]cc(-c2ccc(Cl)cc2)c1N1CCN(C)CC1 | – | < 25 | < 25 | – | – | Protection [12]: 100%; Protection [13]: 100% |
| CC(=O)c1[nH]cc(-c2ccc(Cl)cc2)c1N1CCOCC1 | – | 335 | > 100 | 72.6 | 10.6 | – |
| COC(=O)c1[nH]cc(-c2ccccc2C)c1N1CCOCC1 | 2.8 | > 100 | > 50 | – | – | Protection [14]: 50%; Protection [15]: 60% |
| COC(=O)c1[nH]cc(-c2ccc(Br)cc2)c1N1CCOCC1 | 3.8 | 166 | > 500 | 27.8 | 2.5 | Seizure score [16]: 1.7; Seizure score [17]: 3.7; Seizure score [18]: 1.9; Seizure score [19]: 4.3 |

The next lines start with results.

| logP [2] | SMILES | ED50 [1] [mg/kg] | ED50 [3] [mg/kg] | ED50 [6] [mg/kg] | ED50 [7] [mg/kg] | other results |
| --- | --- | --- | --- | --- | --- | --- |
| 3.5 | N#Cc1[nH]cc(-c2ccc(Cl)cc2)c1N1CCOCC1 | > 300 | > 50 | – | – | Protection [4]: 100%; Protection [5]: 30% |
| 3.7 | C=CCNC(=O)c1[nH]cc(-c2ccc(Cl)cc2)c1N1CCOCC1 | – | – | – | – | – |
| 2.4 | NC(=O)c1[nH]cc(-c2ccc(Cl)cc2)c1N1CCOCC1 | > 500 | > 50 | 65 | – | – |
| 3.2 | Clc1ccc(-c2c[nH]cc2N2CCOCC2)cc1 | 115 | > 200 | 62.1 | 17.7 | – |
| 4.2 | Cn1cc(-c2ccc(Cl)cc2)c(N2CCOCC2)c1 | – | – | – | – | – |
| 3.1 | CN(C)C(=O)c1[nH]cc(-c2ccc(Cl)cc2)c1N1CCOCC1 | – | – | – | – | – |
| 3.5 | COC(=O)c1c(N2CCOCC2)c(-c2ccc(Cl)cc2)cn1C(C)=O | 35.4 | > 250 | 33.1 | 13.6 | – |
| 4.2 | CCCNC(=O)c1[nH]cc(-c2ccc(Cl)cc2)c1N1CCOCC1 | – | – | – | – | – |
| 2.3 | Cn1cc(-c2ccc(Cl)cc2)c(N2CCOCC2)c1C(=O)O | – | – | – | – | – |
